# pIC50: −log10 of the molar value.
# Biological target: T1, Cytochrome P450 2B1 (Rattus norvegicus, UniProt P00176)
# T1 sequence (P00176 whole entry): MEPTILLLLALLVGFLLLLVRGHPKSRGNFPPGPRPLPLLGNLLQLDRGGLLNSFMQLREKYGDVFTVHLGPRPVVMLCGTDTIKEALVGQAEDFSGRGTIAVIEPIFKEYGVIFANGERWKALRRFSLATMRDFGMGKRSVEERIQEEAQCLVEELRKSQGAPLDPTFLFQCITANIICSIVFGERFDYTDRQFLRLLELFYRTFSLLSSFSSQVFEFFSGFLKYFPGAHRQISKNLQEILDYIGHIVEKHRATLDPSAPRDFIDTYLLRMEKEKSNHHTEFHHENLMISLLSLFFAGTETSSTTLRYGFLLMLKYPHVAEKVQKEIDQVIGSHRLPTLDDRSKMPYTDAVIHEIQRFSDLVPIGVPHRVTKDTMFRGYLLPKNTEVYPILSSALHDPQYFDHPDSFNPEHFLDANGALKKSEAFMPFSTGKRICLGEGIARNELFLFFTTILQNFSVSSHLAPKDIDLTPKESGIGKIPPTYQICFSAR
# Experiment: Inhibitory potency to aminopyrine N-demethylase activity (P450) in hepatic microsomes from phenobarbitone-induced rats.
# Method in brief: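 Microsomes (105000g pellet) from livers of male Wistar rats (100–150 g) given phenobarbitone ip on consecutive days. A 3.0 mL mix in 0.1 M K phosphate, pH 7.4, held aminopyrine 1.61 μmol, NADPH-generating system, semicarbazide and 5.6 mg protein, run 15 min. Formaldehyde was read by Nash/Hantzsch. Inhibitor went in DMSO or 0.07 M HCl, with solvent in controls. I50 came from seven concentrations.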
row,SMILES,pIC50
1,CCc1nc2ccc(C)cc2[nH]1,3.57
2,O=[N+]([O-])c1cccc2[nH]cnc12,3.33
3,O=[N+]([O-])c1ccc2[nH]cnc2c1 [5-Nitro-1H-benzoimidazole],3.51
4,Cc1nc2c(C)c(C)ccc2[nH]1,3.60
5,CC(=O)Nc1cc(Cl)cc2[nH]c(C)nc12,3.51
6,c1cncc(-c2nc3ccccc3[nH]2)c1,3.70
7,Cc1ccc2[nH]cnc2c1 [5-methyl-1H-benzimidazole],3.24
8,Fc1ccc2[nH]cnc2c1,3.36
9,CC(C)(C)c1nc2ccccc2[nH]1,3.52
10,c1ccc2[nH]c(C3CC3)nc2c1,3.60
11,ClCc1nc2ccccc2[nH]1,3.85
12,CCCc1nc2cc(C)c(C)cc2[nH]1,3.96
13,CCCCCc1nc2cc(NC(C)=O)ccc2[nH]1,3.80
14,O=[N+]([O-])c1cc(Cl)cc2[nH]cnc12,3.89
15,Cc1nc2ccc([N+](=O)[O-])cc2[nH]1,3.66
16,FC(F)(F)c1nc2ccccc2[nH]1,3.59

# Continued by rising pIC50, values first:
row,pIC50,SMILES
1,2.90,CC(=O)Nc1ccc2nc(C)[nH]c2c1
2,3.27,CC(C)c1nc2ccccc2[nH]1
3,3.28,Cc1cccc2[nH]cnc12
4,3.32,Cc1ccc2nc(C)[nH]c2c1
5,3.34,NCc1nc2ccccc2[nH]1
6,3.38,CCCCC(=O)Nc1ccc2nc(C)[nH]c2c1
7,3.52,Cc1nc2cc(NC(=O)c3ccccc3)ccc2[nH]1
8,3.80,Clc1ccc2[nH]cnc2c1
9,3.80,CC(C)Cc1nc2ccccc2[nH]1
10,3.80,OC(c1ccccc1)c1nc2ccccc2[nH]1 (stereo not drawn)
11,3.82,Cc1nc2cc(Cl)ccc2[nH]1
12,3.92,CCCCc1nc2ccccc2[nH]1
